Results taken from ChEMBL document CHEMBL5058577, “EUbOPEN Chemogenomics Library 2 (Multiplex)” (2022).

Tested on: HEK-293T
Experiment: Multiplex assay against HEK293T
Format: toxicity, cell-based
Conditions: human
Outline: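 Cells stained live at seeding with Hoechst33342, BioTracker Green Microtubule Cytoskeleton Dye, MitoTracker Red and Annexin V Alexa Fluor 680 were imaged on a CQ1 microscope at 37°C and 5% CO2 after compound addition. Their classification by CellPathfinder machine-learning gating ran from Hoechst high-intensity objects versus normal cells, to healthy, pyknosed or fragmented nuclei among normal cells, to mitotic or apoptotic among pyknosed cells. Tubulin, mitochondrial-mass and membrane-permeability phenotypes are per cents of healthy-nucleus cells.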

[1] = 12 h, 1 µM, compound concentration 1 uM, replicate 1
[2] = 12 h, 1 µM, compound concentration 1 uM, replicate 2
[3] = 12 h, 10 µM, compound concentration 10 uM, replicate 1
[4] = 12 h, 10 µM, compound concentration 10 uM, replicate 2
[5] = 24 h, 1 µM, compound concentration 1 uM, replicate 1
[6] = 24 h, 1 µM, compound concentration 1 uM, replicate 2
[7] = 24 h, 10 µM, compound concentration 10 uM, replicate 1
[8] = 24 h, 10 µM, compound concentration 10 uM, replicate 2
[9] = 48 h, 1 µM, compound concentration 1 uM, replicate 1
[10] = 48 h, 1 µM, compound concentration 1 uM, replicate 2
[11] = 48 h, 10 µM, compound concentration 10 uM, replicate 1
[12] = 48 h, 10 µM, compound concentration 10 uM, replicate 2

CC1(COc2ccc3c(c2)ncn3-c2ccc3cccc(N4CCC(N)CC4)c3n2)COC1 [CRENOLANIB]
Population Apoptotic (%) [1]: 58% | Population Fragmented Nuclei (%) [1]: 14% | Population Healthy Nuclei (%) [1]: 79% | Population Hoechst High Intensity Objects (%) [1]: 3% | Population Membrane Permeable-Phenotype (%) [1]: 2% | Population Mitochondria Different-Phenotype (%) [1]: 23% | Population Mitotic Cells (%) [1]: 41% | Population Normal (%) [1]: 96% | Population Pyknosed Nuclei (%) [1]: 6% | Population Tubulin-Different-Phenotype (%) [1]: 46% | Total Cell Count [1]: 412 | Population Apoptotic (%) [2]: 34% | Population Fragmented Nuclei (%) [2]: 10% | Population Healthy Nuclei (%) [2]: 80% | Population Hoechst High Intensity Objects (%) [2]: 6% | Population Membrane Permeable-Phenotype (%) [2]: 1% | Population Mitochondria Different-Phenotype (%) [2]: 51% | Population Mitotic Cells (%) [2]: 65% | Population Normal (%) [2]: 93% | Population Pyknosed Nuclei (%) [2]: 8% | Population Tubulin-Different-Phenotype (%) [2]: 51% | Total Cell Count [2]: 332 | Population Apoptotic (%) [3]: 69% | Population Fragmented Nuclei (%) [3]: 67% | Population Healthy Nuclei (%) [3]: 13% | Population Hoechst High Intensity Objects (%) [3]: 67% | Population Membrane Permeable-Phenotype (%) [3]: 0% | Population Mitochondria Different-Phenotype (%) [3]: 84% | Population Mitotic Cells (%) [3]: 30% | Population Normal (%) [3]: 32% | Population Pyknosed Nuclei (%) [3]: 18% | Population Tubulin-Different-Phenotype (%) [3]: 68% | Total Cell Count [3]: 423 | Population Apoptotic (%) [4]: 55% | Population Fragmented Nuclei (%) [4]: 64% | Population Healthy Nuclei (%) [4]: 17% | Population Hoechst High Intensity Objects (%) [4]: 69% | Population Mitochondria Different-Phenotype (%) [4]: 90% | Population Mitotic Cells (%) [4]: 45% | Population Normal (%) [4]: 30% | Population Pyknosed Nuclei (%) [4]: 17% | Population Tubulin-Different-Phenotype (%) [4]: 50% | Total Cell Count [4]: 376 | Population Apoptotic (%) [5]: 29% | Population Fragmented Nuclei (%) [5]: 20% | Population Healthy Nuclei (%) [5]: 66% | Population Hoechst High Intensity Objects (%) [5]: 2% | Population Membrane Permeable-Phenotype (%) [5]: 2% | Population Mitochondria Different-Phenotype (%) [5]: 22% | Population Mitotic Cells (%) [5]: 70% | Population Normal (%) [5]: 97% | Population Pyknosed Nuclei (%) [5]: 12% | Population Tubulin-Different-Phenotype (%) [5]: 23% | Total Cell Count [5]: 547 | Population Apoptotic (%) [6]: 45% | Population Fragmented Nuclei (%) [6]: 15% | Population Healthy Nuclei (%) [6]: 73% | Population Hoechst High Intensity Objects (%) [6]: 6% | Population Membrane Permeable-Phenotype (%) [6]: 1% | Population Mitochondria Different-Phenotype (%) [6]: 33% | Population Mitotic Cells (%) [6]: 54% | Population Normal (%) [6]: 93% | Population Pyknosed Nuclei (%) [6]: 11% | Population Tubulin-Different-Phenotype (%) [6]: 35% | Total Cell Count [6]: 415 | Population Apoptotic (%) [7]: 72% | Population Fragmented Nuclei (%) [7]: 60% | Population Healthy Nuclei (%) [7]: 16% | Population Hoechst High Intensity Objects (%) [7]: 56% | Population Membrane Permeable-Phenotype (%) [7]: 0% | Population Mitochondria Different-Phenotype (%) [7]: 89% | Population Mitotic Cells (%) [7]: 27% | Population Normal (%) [7]: 43% | Population Pyknosed Nuclei (%) [7]: 23% | Population Tubulin-Different-Phenotype (%) [7]: 92% | Total Cell Count [7]: 394 | Population Fragmented Nuclei (%) [8]: 69% | Population Healthy Nuclei (%) [8]: 15% | Population Hoechst High Intensity Objects (%) [8]: 63% | Population Mitochondria Different-Phenotype (%) [8]: 94% | Population Normal (%) [8]: 36% | Population Pyknosed Nuclei (%) [8]: 14% | Population Tubulin-Different-Phenotype (%) [8]: 73% | Total Cell Count [8]: 334 | Population Apoptotic (%) [9]: 29% | Population Fragmented Nuclei (%) [9]: 19% | Population Healthy Nuclei (%) [9]: 72% | Population Hoechst High Intensity Objects (%) [9]: 1% | Population Membrane Permeable-Phenotype (%) [9]: 1% | Population Mitochondria Different-Phenotype (%) [9]: 17% | Population Mitotic Cells (%) [9]: 70% | Population Normal (%) [9]: 98% | Population Pyknosed Nuclei (%) [9]: 7% | Population Tubulin-Different-Phenotype (%) [9]: 10% | Total Cell Count [9]: 844 | Population Apoptotic (%) [10]: 47% | Population Fragmented Nuclei (%) [10]: 23% | Population Healthy Nuclei (%) [10]: 70% | Population Mitochondria Different-Phenotype (%) [10]: 21% | Population Mitotic Cells (%) [10]: 52% | Population Pyknosed Nuclei (%) [10]: 6% | Population Tubulin-Different-Phenotype (%) [10]: 14% | Total Cell Count [10]: 639 | Population Apoptotic (%) [11]: 86% | Population Fragmented Nuclei (%) [11]: 51% | Population Healthy Nuclei (%) [11]: 17% | Population Hoechst High Intensity Objects (%) [11]: 41% | Population Membrane Permeable-Phenotype (%) [11]: 0% | Population Mitochondria Different-Phenotype (%) [11]: 97% | Population Mitotic Cells (%) [11]: 13% | Population Normal (%) [11]: 59% | Population Pyknosed Nuclei (%) [11]: 30% | Population Tubulin-Different-Phenotype (%) [11]: 95% | Total Cell Count [11]: 400 | Population Apoptotic (%) [12]: 84% | Population Fragmented Nuclei (%) [12]: 47% | Population Healthy Nuclei (%) [12]: 22% | Population Hoechst High Intensity Objects (%) [12]: 49% | Population Mitochondria Different-Phenotype (%) [12]: 96% | Population Mitotic Cells (%) [12]: 15% | Population Normal (%) [12]: 50% | Population Tubulin-Different-Phenotype (%) [12]: 96% | Total Cell Count [12]: 298

CN(C)CCCc1cc(C(=O)Nc2ccc(-c3ccncc3)cc2)ccc1O.Cl.Cl
Population Apoptotic (%) [1]: 27% | Population Fragmented Nuclei (%) [1]: 5% | Population Healthy Nuclei (%) [1]: 79% | Population Hoechst High Intensity Objects (%) [1]: 9% | Population Membrane Permeable-Phenotype (%) [1]: 0% | Population Mitochondria Different-Phenotype (%) [1]: 48% | Population Mitotic Cells (%) [1]: 72% | Population Normal (%) [1]: 90% | Population Pyknosed Nuclei (%) [1]: 14% | Population Tubulin-Different-Phenotype (%) [1]: 37% | Total Cell Count [1]: 358 | Population Apoptotic (%) [2]: 37% | Population Healthy Nuclei (%) [2]: 82% | Population Hoechst High Intensity Objects (%) [2]: 8% | Population Mitochondria Different-Phenotype (%) [2]: 58% | Population Mitotic Cells (%) [2]: 62% | Population Normal (%) [2]: 91% | Population Pyknosed Nuclei (%) [2]: 11% | Population Tubulin-Different-Phenotype (%) [2]: 14% | Total Cell Count [2]: 367 | Population Apoptotic (%) [3]: 31% | Population Fragmented Nuclei (%) [3]: 10% | Population Healthy Nuclei (%) [3]: 81% | Population Hoechst High Intensity Objects (%) [3]: 6% | Population Membrane Permeable-Phenotype (%) [3]: 0% | Population Mitochondria Different-Phenotype (%) [3]: 49% | Population Mitotic Cells (%) [3]: 68% | Population Normal (%) [3]: 93% | Population Pyknosed Nuclei (%) [3]: 7% | Population Tubulin-Different-Phenotype (%) [3]: 33% | Total Cell Count [3]: 460 | Population Apoptotic (%) [4]: 60% | Population Fragmented Nuclei (%) [4]: 11% | Population Healthy Nuclei (%) [4]: 77% | Population Hoechst High Intensity Objects (%) [4]: 9% | Population Membrane Permeable-Phenotype (%) [4]: 2% | Population Mitochondria Different-Phenotype (%) [4]: 63% | Population Mitotic Cells (%) [4]: 39% | Population Normal (%) [4]: 90% | Population Pyknosed Nuclei (%) [4]: 11% | Total Cell Count [4]: 391 | Population Apoptotic (%) [5]: 25% | Population Fragmented Nuclei (%) [5]: 11% | Population Healthy Nuclei (%) [5]: 78% | Population Hoechst High Intensity Objects (%) [5]: 5% | Population Membrane Permeable-Phenotype (%) [5]: 1% | Population Mitochondria Different-Phenotype (%) [5]: 26% | Population Mitotic Cells (%) [5]: 74% | Population Normal (%) [5]: 94% | Population Pyknosed Nuclei (%) [5]: 10% | Population Tubulin-Different-Phenotype (%) [5]: 21% | Total Cell Count [5]: 542 | Population Fragmented Nuclei (%) [6]: 9% | Population Healthy Nuclei (%) [6]: 83% | Population Membrane Permeable-Phenotype (%) [6]: 0% | Population Mitochondria Different-Phenotype (%) [6]: 32% | Population Mitotic Cells (%) [6]: 75% | Population Pyknosed Nuclei (%) [6]: 6% | Population Tubulin-Different-Phenotype (%) [6]: 9% | Total Cell Count [6]: 486 | Population Apoptotic (%) [7]: 32% | Population Fragmented Nuclei (%) [7]: 12% | Population Healthy Nuclei (%) [7]: 77% | Population Hoechst High Intensity Objects (%) [7]: 5% | Population Membrane Permeable-Phenotype (%) [7]: 0% | Population Mitochondria Different-Phenotype (%) [7]: 38% | Population Mitotic Cells (%) [7]: 67% | Population Normal (%) [7]: 94% | Population Pyknosed Nuclei (%) [7]: 9% | Population Tubulin-Different-Phenotype (%) [7]: 23% | Total Cell Count [7]: 588 | Population Apoptotic (%) [8]: 47% | Population Fragmented Nuclei (%) [8]: 15% | Population Healthy Nuclei (%) [8]: 74% | Population Hoechst High Intensity Objects (%) [8]: 15% | Population Mitochondria Different-Phenotype (%) [8]: 48% | Population Mitotic Cells (%) [8]: 52% | Population Normal (%) [8]: 84% | Population Tubulin-Different-Phenotype (%) [8]: 19% | Total Cell Count [8]: 505 | Population Apoptotic (%) [9]: 23% | Population Fragmented Nuclei (%) [9]: 11% | Population Healthy Nuclei (%) [9]: 81% | Population Hoechst High Intensity Objects (%) [9]: 2% | Population Membrane Permeable-Phenotype (%) [9]: 2% | Population Mitochondria Different-Phenotype (%) [9]: 19% | Population Mitotic Cells (%) [9]: 76% | Population Normal (%) [9]: 97% | Population Pyknosed Nuclei (%) [9]: 6% | Population Tubulin-Different-Phenotype (%) [9]: 14% | Total Cell Count [9]: 814 | Population Apoptotic (%) [10]: 21% | Population Fragmented Nuclei (%) [10]: 16% | Population Healthy Nuclei (%) [10]: 75% | Population Hoechst High Intensity Objects (%) [10]: 5% | Population Membrane Permeable-Phenotype (%) [10]: 1% | Population Mitochondria Different-Phenotype (%) [10]: 24% | Population Mitotic Cells (%) [10]: 78% | Population Normal (%) [10]: 94% | Population Pyknosed Nuclei (%) [10]: 8% | Population Tubulin-Different-Phenotype (%) [10]: 13% | Total Cell Count [10]: 596 | Population Apoptotic (%) [11]: 29% | Population Fragmented Nuclei (%) [11]: 17% | Population Healthy Nuclei (%) [11]: 75% | Population Hoechst High Intensity Objects (%) [11]: 5% | Population Membrane Permeable-Phenotype (%) [11]: 1% | Population Mitochondria Different-Phenotype (%) [11]: 21% | Population Mitotic Cells (%) [11]: 70% | Population Normal (%) [11]: 94% | Population Pyknosed Nuclei (%) [11]: 6% | Population Tubulin-Different-Phenotype (%) [11]: 13% | Total Cell Count [11]: 883 | Population Apoptotic (%) [12]: 58% | Population Fragmented Nuclei (%) [12]: 15% | Population Healthy Nuclei (%) [12]: 76% | Population Hoechst High Intensity Objects (%) [12]: 11% | Population Membrane Permeable-Phenotype (%) [12]: 0% | Population Mitochondria Different-Phenotype (%) [12]: 35% | Population Mitotic Cells (%) [12]: 41% | Population Normal (%) [12]: 88% | Population Pyknosed Nuclei (%) [12]: 7% | Population Tubulin-Different-Phenotype (%) [12]: 20% | Total Cell Count [12]: 641
